Measurements: ChEMBL document CHEMBL3259808, “Optimization of antitrypanosomatid agents: identification of nonmutagenic drug candidates with in vivo activity” (J Med Chem, 2014)
Active and inactive are the calls of the source. No cut-off for these calls is given here.

Legend:
Trypanosoma cruzi [1] = assay: Antitrypanosomal activity against Trypanosoma cruzi Y trypomastigotes assessed as growth inhibition at 25 uM after 48 hrs by microscopic analysis relative to control; format: functional; settings: read-out: GI
Procedure, shortened: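 Blood was collected by cardiac puncture, with sodium citrate, from BALB/c mice 7 days after infection. Compound was dissolved in minimal DMSO and diluted in PBS (final 25 μM). Drug solution was mixed with infected blood (about 10⁶ parasites/mL) in triplicate, shaken 10 min at room temperature, then held at 4 °C for 48 h. Parasites were counted microscopically against untreated infected blood. Gentian violet 250 μg/mL was the reference.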

Trypanosoma cruzi [2] = assay: Antitrypanosomal activity against Trypanosoma cruzi CL Brener infected in BALB/c mouse assessed as mouse survival at 214 umol/kg/day, po for 14 days administered in cholesterol/surfactant/phosphate buffer measured up to 60 days relative to control; format: functional
Procedure, shortened: (§1)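 Infected male BALB/c mice (30 days old, 25–30 g) were gavaged daily from day 6 postinfection for 14 days. Vehicle was a microemulsion of 10% cholesterol, 10% surfactant (soya phosphatidylcholine/sodium oleate/polyoxyl-40 hydrogenated castor oil) and 80% phosphate buffer pH 7.4. n = 7/group, with vehicle controls. Tail-vein parasitemia was taken weekly for 60 days and mortality recorded.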

Trypanosoma cruzi [3] = assay: Antitrypanosomal activity against Trypanosoma cruzi CL Brener infected in BALB/c mouse assessed as peak of maximum parasitemia at 107 umol/kg/day, po for 14 days administered in saline and tween 80 measured up to 60 days relative to control; format: functional
Procedure, shortened: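 Male BALB/c mice (30 days old, 25–30 g, SPF) were infected i.p. with 10³ blood trypomastigotes, n = 8/group. Daily oral gavage in saline/Tween 80 (4:1) ran for 14 days from day 6 post-infection; controls received vehicle only. Parasitemia was counted weekly in tail-vein blood by hemocytometer for 60 days, and survival was recorded.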

Salmonella typhimurium [4] = assay: Mutagenic activity in Salmonella typhimurium TA1537 at 3.09 to 250 ug/plate by Ames test; format: toxicity, organism-based; settings: salmonella enterica subsp. enterica serovar typhimurium
Procedure, shortened: (§2)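 Direct plate incubation on minimal glucose agar (Vogel-Bonner E). Compound toxicity to the bacteria was checked first. DMSO solutions were tested at five consecutive 3-fold dilutions, starting from the highest non-toxic dose, in triplicate, without metabolic activation. DMSO served as negative control. Revertants were counted manually; mutagenic = revertants at least double the negative control at two or more consecutive doses.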

Salmonella typhimurium [5] = assay: Mutagenic activity in Salmonella typhimurium TA100 at 0.003 to 0.2 ug/plate by Ames test in presence of mouse liver S9 fraction; format: toxicity, organism-based; settings: salmonella enterica subsp. enterica serovar typhimurium
Procedure, shortened: (§3)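 Plate-incorporation Ames test on minimal glucose agar with 500 μL Aroclor-treated mouse liver S9 added. DMSO solutions were tested at five consecutive 3-fold dilutions from the highest non-toxic dose, in triplicate, with a DMSO negative control. Revertants were counted manually; a compound was scored mutagenic when revertants were at least twice the negative control for two or more consecutive doses.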

[6] = Stability of the compound in aqueous solution assessed as compound remaining at 1 mM at pH 6 after 1 hr by TLC analysis; format: physicochemical; settings: aqueous solution, pH 6; read-out: Stability
Procedure, shortened: (§4)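 DMSO stocks diluted to final 1 mM in KCl·HCl pH 1.0, citrate pH 6.0, Tris·HCl pH 7.4 or borax·HCl pH 9.0 buffer. Incubated 1 h at 37 °C, then ethyl acetate extracts checked by TLC for decomposition products.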

[7] = Stability of the compound in aqueous solution assessed as compound remaining at 1 mM at pH 9 after 1 hr by TLC analysis; format: physicochemical; settings: aqueous solution, pH 9; read-out: Stability; procedure, shortened: as §4
Trypanosoma cruzi [8] = assay: Antitrypanosomal activity against Trypanosoma cruzi Sylvio X-10 amastigotes infected in African green monkey Vero cells assessed as eradication of amastigotes after 5 days by Giemsa staining-based assay; format: functional, organism-based; settings: Sylvio X-10, Vero, 120 h
Procedure, shortened: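 VERO cells in RPMI 1640 with 10% hiFCS were allowed to adhere for 24 h at 37 °C in 5% CO₂, then infected with tissue-derived trypomastigotes at 10:1. Free parasites were washed off after 24 h, and cultures were treated at five compound doses (text gives 72 h / 5 days). Cultures were methanol-fixed and Giemsa-stained, and infected cells were counted among 300. Quadruplicates were run in three independent experiments. IC50/IC90 were obtained by sigmoidal regression.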

Trypanosoma cruzi [9] = assay: Antitrypanosomal activity against Trypanosoma cruzi CL Brener infected in BALB/c mouse assessed as peak of maximum parasitemia at 214 umol/kg/day, po for 14 days administered in cholesterol/surfactant/phosphate buffer measured up to 60 days relative to control; format: functional
Procedure, shortened: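 Male BALB/c mice (30 days old, 25–30 g, SPF) were infected i.p. with 10³ blood trypomastigotes, n = 7/group. Daily oral gavage in a microemulsion (cholesterol oil phase, phosphatidylcholine/sodium oleate/polyoxyl-40 hydrogenated castor oil surfactant, phosphate buffer pH 7.4) ran for 14 days from day 6; vehicle controls were included. Parasitemia was read weekly in tail-vein blood by hemocytometer for 60 days, with survival recorded.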

Salmonella typhimurium [10] = assay: Mutagenic activity in Salmonella typhimurium TA1537 at 3.09 to 250 ug/plate by Ames test in presence of mouse liver S9 fraction; format: toxicity, organism-based; settings: salmonella enterica subsp. enterica serovar typhimurium; procedure, shortened: as §3
Trypanosoma cruzi [11] = assay: Antitrypanosomal activity against Trypanosoma cruzi Sylvio X-10 amastigotes infected in African green monkey Vero cells assessed as eradication of amastigotes at 5 uM after 5 days by optical microscopic analysis; format: functional, organism-based; settings: in the assay text read “after 72 hrs” for “after 5 days”
Procedure, shortened: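 VERO cells infected with Sylvio X-10 parasites were treated with 5 μM compound and examined by optic microscopy after 72 h of incubation for intracellular amastigotes and trypomastigotes.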

Trypanosoma cruzi [12] = assay: Antitrypanosomal activity against Trypanosoma cruzi Tulahuen 2 epimastigotes assessed as growth inhibition after 5 days; format: functional, organism-based; settings: Trypanosoma cruzi, Tulahuen 2, 120 h
Procedure, shortened: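 Epimastigotes were grown axenically at 28 °C in BHI-tryptose with 5% FBS and seeded from a 5–7 day culture at 1 × 10⁶ cells/mL. Drug from a DMSO stock was added (final DMSO ≤0.4%; the control contained 0.4% DMSO). Duplicates were run. A600 was read at day 5, and % inhibition was calculated relative to day-0 and control readings. IC50 = concentration that halves the absorbance ratio.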

Salmonella typhimurium [13] = assay: Mutagenic activity in Salmonella typhimurium TA100 at 0.003 to 0.2 ug/plate by Ames test; format: toxicity, organism-based; settings: salmonella enterica subsp. enterica serovar typhimurium; procedure, shortened: as §2
[14] = Selectivity index, ratio of IC50 for African green monkey Vero cells to IC50 for Trypanosoma cruzi Sylvio X-10 amastigotes; format: toxicity, cell-based; settings: read-out: Ratio IC50
Procedure, shortened: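 VERO cytotoxicity: cells exposed 48 h at 37 °C, 5% CO2 to serial dilutions from a maximum of 2000 μM (DMSO stocks; DMSO <0.1% control); growth inhibition read by MTT at 570 nm. Amastigote IC50: Sylvio X-10-infected VERO cells, five doses, infected cells counted among 300 (Giemsa), quadruplicate, three experiments, sigmoidal fit. SI = IC50 VERO / IC50 amastigote.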

Trypanosoma cruzi [15] = assay: Antitrypanosomal activity against Trypanosoma cruzi CL Brener infected in BALB/c mouse assessed as mouse survival at 107 umol/kg/day, po for 14 days administered in cholesterol/surfactant/phosphate buffer measured up to 60 days relative to control; format: functional; procedure, shortened: as §1

Br.C=CCn1c(-c2ccc(Cl)cc2)cs\c1=N/N=C/C=C/c1ccco1.O gave an inhibition of growth at 25 µM (Trypanosoma cruzi [1]) of 70%, a survival at 214 µmol/kg (Trypanosoma cruzi [2]) of 100% and a Time (Trypanosoma cruzi [3]) of 26 days. For the same molecule, the Activity (Salmonella typhimurium [4]) was “Non-toxic”, the Activity (Salmonella typhimurium [5]) was “Non-toxic” and the remaining at 1 h, 1000 µM [6] was > 95%. The remaining at 1 h, 1000 µM [7] was > 95%, the IC50 (Trypanosoma cruzi [8]) was < 250 nM and the Time (Trypanosoma cruzi [9]) was 35 days. For the same molecule, the Activity (Salmonella typhimurium [10]) was “Non-toxic”, the Activity (Trypanosoma cruzi [11]) was “Active” and the IC50 (Trypanosoma cruzi [12]) was 1300 nM. For the same molecule, the Activity (Salmonella typhimurium [13]) was “Non-toxic”, the selectivity ratio [14] was > 1000 and the survival at 107 µmol/kg (Trypanosoma cruzi [15]) was 100%.
